Blank lines part the entries; values can stand above or below the compound they belong to. The source made the active and inactive calls. No cut-off for these calls is given here.
Columns and labels:
[1] = biological target: T1, Stimulator of interferon genes protein (Homo sapiens, UniProt Q86WV6); assay: Activation of human STING (139 to 379 residues) expressed in THP1-Blue ISG cells at 10 uM incubated for 24 hrs by quanti-blue SEAP reporter gene assay relative to control; format: cell-based; conditions: filed as activator
T1 sequence (Q86WV6 whole entry, the tested form may be a part): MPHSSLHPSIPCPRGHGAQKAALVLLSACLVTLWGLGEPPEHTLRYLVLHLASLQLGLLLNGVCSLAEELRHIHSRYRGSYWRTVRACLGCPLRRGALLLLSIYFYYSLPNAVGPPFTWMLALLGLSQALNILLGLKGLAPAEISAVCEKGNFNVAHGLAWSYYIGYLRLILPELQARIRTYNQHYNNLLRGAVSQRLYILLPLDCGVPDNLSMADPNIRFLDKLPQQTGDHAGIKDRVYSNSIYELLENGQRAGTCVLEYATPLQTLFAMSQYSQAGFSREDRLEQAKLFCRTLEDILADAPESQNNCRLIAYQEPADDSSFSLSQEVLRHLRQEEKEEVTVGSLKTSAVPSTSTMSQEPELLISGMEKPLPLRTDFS
Summary of the method: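 THP1-Blue-ISG cells (1 × 10⁵/well) treated for 24 h; single-concentration screen at 10 μM. SEAP ISG reporter in 20 μL supernatant read with QUANTI-Blue at 650 nm. Activation given as fold over control, averaging at least two experiments.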

[2] = Solubility of the compound; format: physicochemical
[3] = biological target: T1, Stimulator of interferon genes protein; assay: Activation of STING in human THP1-Dual cells assessed as induction of ISG signaling at 0.005 to 10 uM measured after 24 hrs by Quanti-Blue reagent based assay; format: cell-based; conditions: filed as activator, dose 0.005-10 µM
Summary of the method: (§1)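 THP1-Dual cells (1 × 10⁵/well) treated for 24 h. Supernatant (20 μL) incubated 1 h at 37 °C with QUANTI-Blue, then absorbance read at 650 nm. Fold change calculated relative to vehicle control.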

[4] = biological target: T1, Stimulator of interferon genes protein; assay: Activation of STING in human THP1-Dual cells assessed as induction of NF-KB signaling at 0.005 to 10 uM measured after 24 hrs by Quanti-Blue reagent based assay; format: cell-based; conditions: filed as activator, dose 0.005-10 µM; summary of the method: as §1
[5] = biological target: T1, Stimulator of interferon genes protein; assay: Activation of STING in human THP1-Dual cells assessed as increase in IP-10 secretion at 0.01 to 10 uM measured after 24 hrs by ELISA; format: cell-based; conditions: filed as activator, dose 0.01-10 µM
Summary of the method: (§2)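 THP1-Dual cells seeded at 10⁵ cells/well and treated for 24 h. Human IP-10 and IFN-β in supernatant quantified by ELISA kits. Concentration (pg/mL) derived from a standard curve.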

[6] = biological target: T1, Stimulator of interferon genes protein; assay: Activation of STING in human THP1-Dual cells assessed as increase in IFNbeta secretion at 10 uM measured after 24 hrs by ELISA; format: cell-based; conditions: filed as activator; summary of the method: as §2
[7] = biological target: T1, Stimulator of interferon genes protein; assay: Activation of STING in human THP1-Dual cells assessed as increase in TBK1/IRF3 phosphorylation measured after 4 hrs by Western blot analysis; format: cell-based; conditions: filed as activator, dose 3.3-30 µM
Summary of the method: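 THP1-Dual cells (8 × 10⁵/well) treated at 3.3, 10 and 30 μM for 4 h, then lysed in SDS sample buffer and boiled. Lysates run on 10% SDS-PAGE and transferred to nitrocellulose. Blots probed for TBK1, phospho-TBK1 Ser172, IRF3, phospho-IRF3 Ser396 and GAPDH, with HRP secondaries and ECL detection.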

[8] = system: Stimulator of interferon genes protein (Homo sapiens), Q86WV6 [UNDEFINED MUTATION]; assay: Binding affinity to human STING R232 mutant assessed as thermal stability by measuring melting temperature […] differential scanning fluorimetry (reference value: 38.75 degreeC); conditions: filed as activator
Chain of Stimulator of interferon genes protein (Homo sapiens), Q86WV6 [UNDEFINED MUTATION] (Q86WV6 whole entry, looked up, change not shown): as the sequence (Q86WV6 whole entry, the tested form may be a part) above
Summary of the method: (§3)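 Thermal shift by DSF: 5 μM STING protein, 50 μM compound and 10× SYPRO Orange in 10 mM HEPES pH 7.5, 150 mM NaCl. Samples heated from 30 to 80 °C at 0.5 °C/min. Tm taken as the temperature of median fluorescence between onset and maximum; n = 3.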

[9] = species: Homo sapiens; assay: Binding affinity to human STING H232 mutant assessed as thermal stability by measuring melting temperature […] differential scanning fluorimetry (reference value: 39.5 degreeC); conditions: filed as activator; summary of the method: as §3
[10] = species: Homo sapiens; assay: Binding affinity to human STING 293Q mutant assessed as thermal stability by measuring melting temperature […] differential scanning fluorimetry (reference value: 46.25 degreeC); conditions: filed as activator; summary of the method: as §3
[11] = system: Stimulator of interferon genes protein (Homo sapiens), Q86WV6 [R71H,G230A,R293Q]; assay: Binding affinity to human STING HAQ mutant assessed as thermal stability by measuring melting temperature […] differential scanning fluorimetry (reference value: 37.25 degreeC); conditions: filed as activator; summary of the method: as §3
Chain of Stimulator of interferon genes protein (Homo sapiens), Q86WV6 [R71H,G230A,R293Q] (Q86WV6 whole entry R71H/G230A/R293Q): as the sequence (Q86WV6 whole entry, the tested form may be a part) above, with R71H, G230A, R293Q counted along it

[12] = species: Mus musculus; assay: Binding affinity to mouse STING mR231 mutant assessed as thermal stability by measuring melting temperature […] differential scanning fluorimetry (reference value: 42 degreeC); conditions: filed as activator; summary of the method: as §3
[13] = system: 4T1; assay: Antitumor activity against mouse 4T1 cells […] in orthotopic BALB/c mouse assessed as tumor regression at 10 mg/kg, iv administered on day 1,4 and 7 post inoculation; format: functional, organism-based; conditions: time 7.0 day
Summary of the method: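 BALB/c mice bearing orthotopic 4T1 tumors (5 × 10⁵ cells in the breast fat pad; n = 5) dosed iv at 10 mg/kg on days 1, 4 and 7 once tumors reached about 50–100 mm³. Tumor volume calculated as (a × b²)/2 and, with body weight, measured twice weekly.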

[14] = biological target: T2, Stimulator of interferon genes protein (Mus musculus) (UniProt Q3TBT3); assay: Activation of mouse STING expressed in RAW-Lucia ISG cells at 50 uM incubated for 24 hrs by QUANTI-Luc luciferase reporter gene assay relative to control; conditions: filed as activator
T2 sequence (whole entry): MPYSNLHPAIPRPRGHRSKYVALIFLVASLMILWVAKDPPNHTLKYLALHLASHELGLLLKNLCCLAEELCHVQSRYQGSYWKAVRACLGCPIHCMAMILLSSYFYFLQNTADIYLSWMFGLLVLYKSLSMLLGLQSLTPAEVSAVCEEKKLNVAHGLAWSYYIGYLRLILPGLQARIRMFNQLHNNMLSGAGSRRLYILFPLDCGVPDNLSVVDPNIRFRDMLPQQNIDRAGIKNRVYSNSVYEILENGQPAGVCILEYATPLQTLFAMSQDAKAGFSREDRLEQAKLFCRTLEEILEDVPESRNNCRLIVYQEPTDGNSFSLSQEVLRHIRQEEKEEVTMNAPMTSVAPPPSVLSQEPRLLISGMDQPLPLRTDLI

[15] = Half life in rat at 1 mg/kg, iv; format: ADME, organism-based; conditions: in vivo
[16] = AUClast in rat at 1 mg/kg, iv; format: ADME, organism-based; parameters: time 0 - last, route intravenous, dose 1 mg/kg; conditions: in vivo
[17] = Observed AUCinfinity in rat at 1 mg/kg, iv; format: ADME, organism-based; parameters: time infinity, route intravenous, dose 1 mg/kg; conditions: in vivo
[18] = Observed clearance in rat at 1 mg/kg, iv; format: ADME, organism-based; conditions: in vivo
[19] = Observed MRT infinity in rat at 1 mg/kg, iv; format: ADME, organism-based; conditions: in vivo
[20] = Observed volume of distribution at steady state in rat at 1 mg/kg, iv; format: ADME, organism-based; conditions: in vivo, read-out: Vdss
[21] = biological target: T1, Stimulator of interferon genes protein; assay: Binding affinity to 6His-tagged human STING measured after 3 hrs by HTRF assay
[22] = Toxicity in orthotopic BALB/c mouse co-inoculated with mouse 4T1 […] cells assessed as drug tolerance at 10 mg/kg, iv administered on day 1,4 and 7 post inoculation; format: organism-based; conditions: in vivo, 168 h, time 7 day
Summary of the method: (§4)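 BALB/c mice received 5 × 10⁵ 4T1 cells into the breast fat pad (orthotopic), with n = 5. Dosing began when tumours reached about 50−100 mm³: 10 mg/kg iv on days 1, 4 and 7, against a vehicle group. Body weight and tumour volume were recorded twice weekly, with tolerance and survival followed after each injection.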

[23] = Toxicity in orthotopic BALB/c mouse co-inoculated with mouse 4T1 […] cells assessed as weight loss at 10 mg/kg, iv administered on day 1,4 and 7 post inoculation; format: organism-based; conditions: in vivo, 168 h, time 7 day; summary of the method: as §4
[24] = biological target: T1, Stimulator of interferon genes protein; assay: Activation of human STING expressed in THP1-Dual cells incubated for 24 hrs by secreted luciferase reporter gene assay
[25] = biological target: T3, Stimulator of interferon genes protein (Mus musculus, UniProt Q3TBT3); assay: Activation of mouse STING expressed in RAW-Lucia ISG cells incubated for 24 hrs by secreted luciferase reporter gene assay
T3 sequence (Q3TBT3 whole entry): T2 sequence (whole entry)

[26] = biological target: T1, Stimulator of interferon genes protein; assay: Agonist activity at wild type human STING expressed in baculovirus infected Sf21 insect cells
[27] = biological target: Stimulator of interferon genes protein (Homo sapiens, UniProt Q86WV6, G230A/R293Q/R71H); assay: Agonist activity at human STING HAQ expressed in baculovirus infected Sf21 insect cells
Chain of Stimulator of interferon genes protein (Homo sapiens, UniProt Q86WV6, G230A/R293Q/R71H) (Q86WV6 whole entry R71H/G230A/R293Q): as the sequence (Q86WV6 whole entry, the tested form may be a part) above, with R71H, G230A, R293Q counted along it

- fold change (FC) [1]: 26
- solubility [2]: 3230 µg/mL
- Activity [3]: Active
- Activity [4]: Active
- Activity [5]: Active
- Activity [6]: Active
- Activity [7]: Dose-Dependent Effect
- Tm [8]: 48.5 °C
- Tm [9]: 50.2 °C
- Tm [10]: 49 °C
- Tm [11]: 48.8 °C
- Tm [12]: 55.5 °C
- fold change (FC) [14]: 8.11
SMILES: CCn1nc(C)cc1C(=O)/N=c1\[nH]c2cc(C(N)=O)cc(OC)c2n1C/C=C/Cn1/c(=N/C(=O)c2cc(C)nn2CC)[nH]c2cc(C(N)=O)cc(OCCCN3CCOCC3)c21.Cl.Cl.Cl
- Activity [13]: Active

SMILES: CCn1nc(C)cc1C(=O)/N=c1\[nH]c2cc(-c3ncn[nH]3)cc(OC)c2n1C/C=C/Cn1/c(=N/C(=O)c2cc(C)nn2CC)[nH]c2cc(C(N)=O)cc(OCCCN3CCOCC3)c21
- half-life [15]: 41.8 min
- AUC(0-t) [16]: 678 ng·h/mL
- AUC(0-inf) [17]: 705 ng·h/mL
- clearance [18]: 23.9 mL/min/kg
- MRT inf [19]: 30.2 min
- Vd [20]: 0.722 L/kg
- EC50 [21]: 0.0062 µM
- Activity [22]: Non-Toxic
- Activity [23]: Toxic
- EC50 [24]: 0.24 µM
- EC50 [25]: 39.5 µM

- EC50 [26]: 24 µM
- EC50 [27]: 8.3 µM
SMILES: COc1cc2cc(C(=O)CCC(=O)O)sc2cc1OC
